Results published in ChEMBL document CHEMBL1122222, “Synthesis and biological activities of the Z isomers of carbapenem antibiotics” (J Med Chem, 1983).
In brackets after ≈: the same amount, converted by molar mass.

What was measured:
[1] = molecular target: T1, Beta-lactamase (Proteus mirabilis) (UniProt P30897); conditions: Proteus vulgaris
T1 sequence (whole entry): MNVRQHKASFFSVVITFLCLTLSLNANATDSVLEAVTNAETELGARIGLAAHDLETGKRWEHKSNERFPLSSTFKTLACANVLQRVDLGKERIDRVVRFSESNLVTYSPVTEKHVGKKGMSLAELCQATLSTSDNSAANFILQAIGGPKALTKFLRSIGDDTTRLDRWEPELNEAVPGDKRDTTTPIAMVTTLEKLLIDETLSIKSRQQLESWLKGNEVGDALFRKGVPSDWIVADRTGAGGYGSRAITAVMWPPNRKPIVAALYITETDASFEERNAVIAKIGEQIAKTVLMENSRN

Beta-lactamase [2] = molecular target: Beta-lactamase (Proteus vulgaris, UniProt P52664); assay: Beta-lactamase inhibitory activity against cephalosporinase of Proteus vulgaris GN4413; conditions: read-out: I50 (converted)
[3] = molecular target: Beta-lactamase (Serratia marcescens) (UniProt P18539)
Beta-lactamase [4] = molecular target: Beta-lactamase (Serratia marcescens, UniProt P18539); assay: Beta-lactamase inhibitory activity against cephalosporinase of Serratia marcescens. TN81; conditions: read-out: I50 (converted)
Beta-lactamase [5] = molecular target: Beta-lactamase (Staphylococcus aureus, UniProt P00807); assay: Beta-lactamase inhibitory activity against penicillinase of Staphylococcus aureus 1840; conditions: read-out: I50 (converted)
[6] = molecular target: Beta-lactamase (Staphylococcus aureus) (UniProt P00807)
[7] = In vitro potentiation activity was tested after adding a concentration of […] into the agar plate of cefotiam; show synergistic effect; type: functional
Mus musculus [8] = assay: In vivo protective effect in mice infected with Proteus vulgaris GN4815 at (dose mg/kg) administered sc; type: functional
[9] = tested on: Acinetobacter calcoaceticus; assay: Inhibition of growth of Acinetobacter calcoaceticus. IFO 13006; type: functional, acinetobacter calcoacet; conditions: Acinetobacter calcoaceticus, IFO 13006; read-out: MIC
How it was run: (§1)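 Agar dilution MIC on Trypticase soy agar; inoculum one loopful of bacterial suspension at 10⁸ cfu/mL.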

Escherichia coli [10] = assay: MIC against Escherichia coli O-111; type: functional; conditions: Escherichia coli; read-out: MIC
How it was run: as §1

Mus musculus [11] = assay: In vivo synergistic protective effect with cefotiam in mice infected with Proteus vulgaris GN4815 at 10 mg/kg dose given sc; type: functional; conditions: route subcutaneous
Mus musculus [12] = assay: In vivo synergistic protective effect with cefotiam in mice infected with Proteus vulgaris GN4815 at 0.1 mg/kg dose given sc; type: functional; conditions: route subcutaneous
Citrobacter freundii = assay: Inhibition of growth of Citrobacter freundii IFO 12681; type: functional; conditions: Citrobacter freundii, IFO 12681; read-out: MIC
How it was run: as §1

Enterobacter cloacae = assay: Inhibition of growth of Enterobacter cloacae IFO 12937; type: functional; conditions: Enterobacter cloacae, IFO 12937; read-out: MIC
How it was run: as §1

Morganella morganii = assay: Inhibition of growth of Proteus morganii IFO 3168; type: functional; conditions: Morganella morganii, IFO 3168; read-out: MIC
How it was run: as §1

Serratia marcescens = assay: Inhibition of growth of Serratia marcescens IFO 12648; type: functional; conditions: Serratia marcescens, IFO 12648; read-out: MIC
How it was run: as §1

Mus musculus [13] = assay: In vivo synergistic protective effect with cefotiam in mice infected with Proteus vulgaris GN4815 at 1 mg/kg dose given sc; type: functional; conditions: route subcutaneous
Pseudomonas aeruginosa = assay: Inhibition of growth of Pseudomonas aeruginosa IFO 3455; type: functional; conditions: Pseudomonas aeruginosa, IFO 3455; read-out: MIC
How it was run: as §1

Staphylococcus aureus = assay: Inhibition of growth of Staphylococcus aureus 308 A-1; type: functional; conditions: Staphylococcus aureus; read-out: MIC
How it was run: as §1

Mus musculus [14] = organism: Mus musculus; assay: Half life in mouse kidney homogenates; type: ADME
How it was run: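 Carbapenem at 50 µg/mL incubated in 10% mouse kidney homogenate at 30 °C; residual antibiotic measured at intervals by its β-lactamase-inhibiting activity.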

Mus musculus [15] = assay: Effective does against ip infected Escherichia coli O-111 […] when administered sc; type: functional; conditions: Mus musculus; read-out: ED50
How it was run: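 Slc:ICR mice; ED50 calculated by the Reed–Muench method from survival recorded 5 days after infection.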

Proteus mirabilis = assay: Inhibition of growth of Proteus mirabilis IFO 3849; type: functional; conditions: Proteus mirabilis, IFO 3849; read-out: MIC
How it was run: as §1

Klebsiella pneumoniae [16] = assay: Inhibition of growth of Klebsiella pneumoniae DT; type: functional; conditions: Klebsiella pneumoniae; read-out: MIC
How it was run: as §1

Proteus vulgaris = assay: Inhibition of growth of Proteus vulgaris IFO 3988; type: functional; conditions: Proteus vulgaris, IFO 3988; read-out: MIC
How it was run: as §1

Escherichia coli [17] = assay: Inhibition of growth of Escherichia coli T-7; type: functional; conditions: Escherichia coli; read-out: MIC
How it was run: as §1

[18] = In vitro potentiation activity was tested after adding a concentration of […] into the agar plate of ampicillin; show synergistic effect; type: functional
[19] = molecular target: Beta-lactamase (Staphylococcus aureus) (UniProt P00807); remark: listed apart in the source
[20] = In vitro potentiation activity was tested after adding a concentration of […] into the agar plate of ampicillin or cefotiam; show synergistic effect; type: functional
[21] = molecular target: T1, Beta-lactamase (Proteus mirabilis); conditions: Proteus vulgaris; remark: listed apart in the source
Klebsiella pneumoniae [22] = assay: Beta-lactamase inhibitory activity against penicillinase of Klebsiella pneumoniae. TN1698
Mus musculus [23] = assay: In vivo synergistic protective effect with cefotiam in mice infected with Proteus vulgaris GN4815 at 100 mg/kg dose given sc; type: functional; conditions: route subcutaneous
[24] = molecular target: Beta-lactamase (Serratia marcescens) (UniProt P18539); remark: listed apart in the source

Beta-lactamase (Proteus vulgaris, UniProt P52664), sequence (P52664 whole entry, looked up): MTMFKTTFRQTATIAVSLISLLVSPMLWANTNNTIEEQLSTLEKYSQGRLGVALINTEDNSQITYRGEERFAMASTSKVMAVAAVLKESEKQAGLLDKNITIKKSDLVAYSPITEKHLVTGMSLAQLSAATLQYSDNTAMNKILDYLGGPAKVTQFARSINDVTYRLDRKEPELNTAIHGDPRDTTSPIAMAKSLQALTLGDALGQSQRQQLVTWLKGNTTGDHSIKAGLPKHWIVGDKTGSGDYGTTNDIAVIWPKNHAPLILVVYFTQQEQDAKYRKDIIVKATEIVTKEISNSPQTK
Beta-lactamase (Serratia marcescens, UniProt P18539), sequence (P18539 whole entry): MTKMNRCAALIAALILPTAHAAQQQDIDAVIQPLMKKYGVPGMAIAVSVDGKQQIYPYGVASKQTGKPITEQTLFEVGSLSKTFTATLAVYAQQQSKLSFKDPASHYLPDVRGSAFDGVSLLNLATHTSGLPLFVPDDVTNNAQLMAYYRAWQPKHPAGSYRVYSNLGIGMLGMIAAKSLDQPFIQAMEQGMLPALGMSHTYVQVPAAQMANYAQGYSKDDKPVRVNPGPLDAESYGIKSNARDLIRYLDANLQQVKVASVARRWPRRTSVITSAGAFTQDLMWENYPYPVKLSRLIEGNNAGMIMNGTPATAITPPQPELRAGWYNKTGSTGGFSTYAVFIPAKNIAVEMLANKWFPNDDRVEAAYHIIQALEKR
Beta-lactamase (Staphylococcus aureus, UniProt P00807), sequence (P00807 whole entry): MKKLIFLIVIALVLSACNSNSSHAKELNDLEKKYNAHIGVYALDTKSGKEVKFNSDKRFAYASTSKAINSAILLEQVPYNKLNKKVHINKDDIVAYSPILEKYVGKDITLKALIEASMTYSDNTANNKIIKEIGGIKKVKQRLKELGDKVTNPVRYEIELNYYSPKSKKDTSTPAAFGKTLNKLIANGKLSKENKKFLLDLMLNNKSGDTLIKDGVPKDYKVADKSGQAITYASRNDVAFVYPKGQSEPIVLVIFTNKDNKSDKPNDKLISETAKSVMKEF
Beta-lactamase (Serratia marcescens), sequence (P18539 whole entry): as the sequence (P18539 whole entry) above
Beta-lactamase (Staphylococcus aureus), sequence (P00807 whole entry): as the sequence (P00807 whole entry) above

| SMILES | IC50 (Beta-lactamase [2]) [nM] | IC50 (Beta-lactamase [4]) [nM] | IC50 (Beta-lactamase [5]) [nM] | MIC [9] [µg/mL] | MIC (Escherichia coli [10]) [µg/mL] | ED50 at 10 mg/kg (Mus musculus [11]) [mg/kg] | MIC (Citrobacter freundii) [µg/mL] | MIC (Enterobacter cloacae) [µg/mL] | MIC (Morganella morganii) [µg/mL] | MIC (Serratia marcescens) [µg/mL] | ED50 at 1 mg/kg (Mus musculus [13]) [mg/kg] | MIC (Pseudomonas aeruginosa) [µg/mL] | MIC (Staphylococcus aureus) [µg/mL] | T1/2 (Mus musculus [14]) [min] | ED50 (Mus musculus [15]) [mg/kg] | MIC (Proteus mirabilis) [µg/mL] | MIC (Klebsiella pneumoniae [16]) [µg/mL] | MIC (Proteus vulgaris) [µg/mL] | MIC (Escherichia coli [17]) [µg/mL] | other results |
| --- | --- | --- | --- | --- | --- | --- | --- | --- | --- | --- | --- | --- | --- | --- | --- | --- | --- | --- | --- | --- |
| CC(=O)N/C=C\[S+]([O-])C1=C(C(=O)O)N2C(=O)[C@@H](C(C)OS(=O)(=O)O)[C@H]2C1 (some centres undefined) | 0.354 | 0.752 | 7.52 |  |  |  |  |  |  |  |  |  |  |  |  |  |  |  |  | MIC [1]: 50 µg/mL (≈ 122 µM); MIC [3]: 25 µg/mL (≈ 61.2 µM); MIC [6]: 50 µg/mL (≈ 122 µM) |
| CC(=O)N/C=C\[S+]([O-])C1=C(C(=O)O)N2C(=O)[C@@H](C(C)(C)O)[C@H]2C1 (stereo in doubt; 22) |  |  |  |  |  |  |  |  |  |  |  |  |  |  |  |  |  |  |  | Activity [7]: synergistic effect |
| CN(C)CCn1nnnc1SCC1=C(C(=O)O)N2C(=O)[C@@H](NC(=O)Cc3csc(N)n3)[C@H]2SC1 [CEFOTIAM] |  |  |  |  |  |  |  |  |  |  |  |  |  |  |  |  |  |  |  | ED50 (Mus musculus [8]): 35.5 mg/kg |
| CC(=O)N/C=C\[S+]([O-])C1=C(C(=O)[O-])N2C(=O)[C@@H](C(C)(C)OS(=O)(=O)[O-])[C@H]2C1.[Na+].[Na+] (stereo in doubt; 8) | 1.18 | 38.6 | 515 | > 100 | 6.25 | 2.41 | 25 | 50 | 100 | 50 | 6.25 | > 100 | 6.25 | 75 | > 50 | > 100 | 50 | > 100 | 12.5 | ED50 at 0.1 mg/kg (Mus musculus [12]): 18.1 mg/kg |
| CC(=O)N/C=C/[S+]([O-])C1=C(C(=O)O)N2C(=O)[C@@H](C(C)(C)O)[C@H]2C1 (stereo in doubt; 20) |  |  |  |  |  |  |  |  |  |  |  |  |  |  |  |  |  |  |  | Activity [18]: synergistic effect |
| CC(=O)N/C=C/[S+]([O-])C1=C(C(=O)[O-])N2C(=O)[C@@H](C(C)(C)OS(=O)(=O)[O-])[C@H]2C1.[Na+].[Na+] (some centres undefined) | 0.793 | 118 | 450 | 25 | 6.25 | 8.87 | 12.5 | 25 | 50 | 12.5 | 12.5 | > 100 | 12.5 | 22 | > 100 | 50 | 12.5 | 50 | 12.5 | MIC [19]: 12.5 µg/mL; Activity [20]: synergistic effect; MIC [21]: 1.56 µg/mL; MIC (Klebsiella pneumoniae [22]): 6.25 µg/mL; ED50 at 100 mg/kg (Mus musculus [23]): 3.86 mg/kg; MIC [24]: 6.25 µg/mL |
